Test results: PMC3141330 (Biochemistry, 2010)
Values joined by “and” are separate entries in the source; they are usually repeats but may differ in a detail not shown here. Equal values may be shown once. “Also recorded” adds a separate entry of the source. One block for each compound: values may come before it.

Experiments:
[1] = test system: Hsp70 in BT474 breast cancer cells; test: Quantitative Western blot: Hsp70 in BT474 cells after 17-AAG; type: cell-based; settings: BT474, 0.178 µM 17-AAG, 7 or 14 hours; ~10 µM (monomer) under normal conditions
How it was run: (§1)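 BT474 cells, seeded overnight, were exposed to 0.178 µM test compound (Hsp90 inhibitor) for 7 or 14 h; untreated cells were harvested at 15 h. Cells were counted, then lysed in SDS buffer. Extract from 35,000 cells (Hsp70, Hsp90, HOP) or 70,000 cells (CHIP) was blotted with ECL detection against a linear purified-protein calibration series. Values were converted via cell number and a cell volume of 3.5×10⁻⁶ µl.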

[2] = test system: Hsp90 in BT474 breast cancer cells; test: Quantitative Western blot: Hsp90 in BT474 cells after 17-AAG; type: cell-based; settings: BT474, 0.178 µM 17-AAG, 7 or 14 hours; Hsp90 dimer; same as normal
How it was run: as §1

[3] = test system: HOP in BT474 breast cancer cells; test: Quantitative Western blot: HOP in BT474 cells after 17-AAG; type: cell-based; settings: BT474, 0.178 µM 17-AAG, 7 or 14 hours; HOP monomer; same as normal
How it was run: as §1

[4] = test system: CHIP in BT474 breast cancer cells; test: Quantitative Western blot: CHIP in BT474 cells after 17-AAG; type: cell-based; settings: BT474, 0.178 µM 17-AAG, 7 or 14 hours; CHIP monomer; constant versus normal
How it was run: as §1

[5] = test system: HER2 in BT474 breast cancer cells; test: Western blot: HER2 in BT474 cells after 17-AAG; type: cell-based; settings: BT474, 0.178 µM 17-AAG, 7 or 14 hours; qualitative, GAPDH loading control
HER2/neu = settings: Hsp90 inhibition in cells; CHIP-dependent; ref [17]; cited from earlier work
Hsp90 [6] = settings: ref [32]; cited from earlier work
CHIP [7] = biological target: T1, CHIP (Homo sapiens, UniProt Q9UNE7); test: ITC: C-terminal peptides of Hsp70 or Hsp90; type: binding; settings: dimer and tetramer species of CHIP, data not shown
T1 sequence (Q9UNE7 1-303): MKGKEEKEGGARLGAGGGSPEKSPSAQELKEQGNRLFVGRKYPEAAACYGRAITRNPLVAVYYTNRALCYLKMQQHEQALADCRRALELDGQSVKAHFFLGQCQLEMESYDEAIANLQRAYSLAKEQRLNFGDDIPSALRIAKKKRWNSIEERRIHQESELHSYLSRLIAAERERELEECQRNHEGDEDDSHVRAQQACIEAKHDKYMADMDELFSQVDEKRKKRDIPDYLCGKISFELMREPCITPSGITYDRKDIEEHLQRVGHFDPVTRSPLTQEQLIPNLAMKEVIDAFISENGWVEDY

CHIP [8] = biological target: T1, CHIP; type: biochemical; settings: discussion summary
How it was run: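 Reactions contained 0.091 µM human UBE1, 20 µM UbcH5c, 20 µM CHIP, 100 µM Hsp70 T13G ±188 µM model client peptide. Buffer: 50 mM Tris pH 7.4, 150 mM KCl, 10 mM NaCl, 3 mM MgCl2, 10 mM ATP, 0.1 mM βME. Preincubated 30°C ~10 min, started with 0.5 mM ubiquitin. Timed aliquots ran on Coomassie SDS-PAGE; ubiquitin per CHIP monomer fitted linearly early (slope = rate); three independent experiments, SD.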

[9] = test system: Hsp90-dependent client proteins; settings: CFTRΔF508 and wild-type CFTR; ref [36]; cited from earlier work
Hsp70 and Hsp90 = settings: ref [18], cited from earlier work
CHIP [10] = settings: 'normal' non-Hsp90 inhibited cells, cycloheximide; ref [17]; cited from earlier work
Hsp90 [11] = test: Competition pull-down: HOP versus GST-CHIP for Hsp90; type: binding
How it was run: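 GST-CHIP (10 µM) and His6-Hsp90 (10 µM), or subsets as controls, were mixed with 3–30 µM His6-HOP in 50 mM Tris pH 7.4, 10 mM NaCl, 5 mM βME. Mixtures were held on ice ~10 min, then rotated with glutathione agarose at 4°C for 1 h and washed 4×. Bound protein was eluted in SDS buffer and resolved by Coomassie SDS-PAGE.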

Hsp90 [12] = test: Control Ni-NTA pull-down of HOP by His6-Hsp90; type: binding; settings: 20 µM His6-Hsp90, 20 µM HOP without His6-tag, 150 mM KCl, 3 mM MgCl2, Ni-NTA, 4°C
Hsp70 = settings: ref [35]; cited from earlier work
Hsp90 [13] = settings: human Hsp90; ref [19]; cited from earlier work

Compound: C=CCNC1=C2C[C@@H](C)C[C@H](OC)[C@H](O)[C@@H](C)/C=C(\C)[C@H](OC(N)=O)[C@@H](OC)/C=C\C=C(/C)C(=O)NC(=CC1=O)C2=O [17-AAG]
total Hsp70 cellular concentration upon 17-AAG treatment [1]: 39 µM and ~ 39 µM
Hsp90 level upon 17-AAG treatment [2]: ~ 5 µM
HOP level upon 17-AAG treatment [3]: ~ 3 µM
CHIP concentration upon 17-AAG treatment [4]: ~ 0.1 µM
HER2 levels upon 17-AAG treatment (in words) [5]: decrease in HER2 levels
degradation of HER2/neu (in words) (HER2/neu): client proteins such as the oncoprotein HER2/neu undergo rapid CHIP-dependent degradation; also recorded: rapid degradation of the Hsp70/Hsp90 client protein HER2/neu
binding to Hsp90 (in words) (Hsp90 [6]): binds to the ATP binding pocket and renders the chaperone unable to facilitate client protein folding process

Compound: COC1=C2C[C@@H](C)C[C@H](OC)[C@H](O)[C@@H](C)/C=C(\C)[C@H](OC(N)=O)[C@@H](OC)/C=C\C=C(/C)C(=O)NC(=CC1=O)C2=O [geldanamycin]
degradation of HER2/neu (in words) (HER2/neu): rapid degradation of the Hsp70/Hsp90 client protein HER2/neu

Compound: Carboxyl terminus of Hsc70-interacting protein [CHIP]
binding of both CHIP oligomeric species to Hsp70 (in words) (CHIP [7]): both oligomeric species of CHIP bind Hsp70 with the same binding affinity and stoichiometry
rate of ubiquitination at substrate concentrations much above KM (CHIP [8]): ~ 0.1 ubiquitin molecules attached/CHIP monomer/minute
degradation of CFTR on increase in CHIP concentration (in words) [9]: leads to degradation of a cystic fibrosis causing mutant of Hsp70/Hsp90 client protein CFTR, CFTRΔF508; also recorded: also leads to degradation of wild-type CFTR
effect of CHIP over-expression on Hsp70 levels (in words) (Hsp70 and Hsp90; over-expression of CHIP): decrease in Hsp70 levels
effect of CHIP on half-life of Hsp70 and Hsp90 (in words) (Hsp70 and Hsp90): greatly decreased the half-life of both Hsp70 and Hsp90, with degradation of Hsp70 being more pronounced

Compound: HER2: oncoprotein, Hsp70/Hsp90 client protein
half life of HER2 in normal cells (CHIP [10]): less than 1 hour

binding of HOP to CHIP, control (in words) (Hsp90 [11]; control lanes, glutathione agarose pull-down with GST-CHIP): HOP does not bind to CHIP
Compound: Hsp70/Hsp90 organizing protein [HOP]
competition with CHIP for binding to Hsp90 (in words) (Hsp90 [11]; 3-30 µM His6-HOP, 10 µM GST-CHIP, 10 µM His6-Hsp90, 50 mM Tris pH 7.4, 10 mM NaCl, 5 mM βME, 4°C 1 hour, glutathione agarose): CHIP does not pull-down HOP through Hsp90, but that HOP and CHIP compete for binding to Hsp90; also recorded: HOP is competing with CHIP for binding to Hsp90
pull-down of HOP by Hsp90 (in words) (Hsp90 [12]): the HOP and Hsp90 interaction is stable; also recorded: HOP does not bind non-specifically to the resin but binds to Hsp90

Compound: Hsp70: heat shock induced monomeric molecular chaperone; recombinant His6-Hsp70
kcat for client peptide stimulated hydrolysis of ATP by Hsp70 (Hsp70): 0.0017 to 0.005 s⁻¹

Compound: Hsp90: heat shock induced homo-dimeric molecular chaperone; recombinant His6-Hsp90β
kcat of ATP hydrolysis by Hsp90 (Hsp90 [13]): ~ 0.09 min^−1
